pIC50: −log10 of the molar value. Converted amounts (≈) assume the structure as drawn.
Legend:
Escherichia coli = assay: Antibacterial activity against Escherichia coli after 24 hrs by MTT assay; type: functional
Summary of the method: (§1)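 Broth microdilution in Mueller-Hinton medium. Compound stock 100 µg/mL in DMSO, serially diluted into medium. Inoculum about 10⁵ cfu/mL, incubated 37 °C for 24 h. After visual MIC reading, MTT (2 mg/mL in PBS pH 7.4) added, 4–5 h at room temperature. Dye extracted with isopropanol containing 5% 1 mol/L HCl for 12 h, OD read at 550 nm.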

Pseudomonas fluorescens = assay: Antibacterial activity against Pseudomonas fluorescens after 24 hrs by MTT assay; type: functional; summary of the method: as §1
Bacillus subtilis = assay: Antibacterial activity against Bacillus subtilis after 24 hrs by MTT assay; type: functional; summary of the method: as §1
Staphylococcus aureus = assay: Antibacterial activity against Staphylococcus aureus after 24 hrs by MTT assay; type: functional; summary of the method: as §1
[1] = biological target: T1, 3-oxoacyl-[acyl-carrier-protein] synthase 3 (Escherichia coli, UniProt C3TDZ2); assay: Inhibition of Escherichia coli FabH expressed in Escherichia coli DH10B cells assessed as incorporation of 3[H] after 25 mins by liquid scintillation
T1 sequence (C3TDZ2 whole entry): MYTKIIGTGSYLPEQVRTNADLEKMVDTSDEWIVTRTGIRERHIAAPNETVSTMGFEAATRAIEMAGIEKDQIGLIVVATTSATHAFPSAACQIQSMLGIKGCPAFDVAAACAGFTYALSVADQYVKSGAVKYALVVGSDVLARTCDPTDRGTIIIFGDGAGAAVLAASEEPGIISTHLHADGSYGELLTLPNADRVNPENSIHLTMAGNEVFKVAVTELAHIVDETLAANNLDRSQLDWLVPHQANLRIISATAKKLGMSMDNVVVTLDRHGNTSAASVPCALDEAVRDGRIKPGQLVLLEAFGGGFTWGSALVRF
Summary of the method: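 Native E. coli FabH overexpressed from pET30 in DH10B cells and purified by Q-Sepharose, MonoQ and hydroxyapatite chromatography. Reaction mix contains 0.25 mM MgCl₂, acetyl-CoA, 0.5 mM NADH and 0.5 mM NADPH, run 25 min. Stopped with ice-cold 50% TCA, protein pelleted, washed with 10% TCA, dissolved in 0.5 M NaOH. Incorporated ³H counted by liquid scintillation. DMSO at most 2% final; IC50 determined.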

[2] = Toxicity in erythrocytes assessed as hemolytic activity; type: cell-based; settings: erythrocyte

| SMILES | MIC (Escherichia coli) [µg/mL] | MIC (Pseudomonas fluorescens) [µg/mL] | MIC (Bacillus subtilis) [µg/mL] | MIC (Staphylococcus aureus) [µg/mL] | pIC50 [1] | LC30 [2] [µg/mL] |
| --- | --- | --- | --- | --- | --- | --- |
| CCOC(=O)/C(=C/Nc1ccc(C)cc1)c1ccc(OCc2ccccc2)cc1 | > 50 | > 50 | > 50 | > 50 | – | – |
| CCOC(=O)/C(=C/Nc1ccc(F)cc1)c1ccc(OCc2ccccc2)cc1 | 6.25 (≈ 16 µM) | 12.5 (≈ 31.9 µM) | 25 (≈ 63.9 µM) | 12.5 (≈ 31.9 µM) | – | – |
| CCOC(=O)/C(=C\Nc1ccccc1)c1ccc(OCc2ccccc2)cc1 | 12.5 (≈ 33.5 µM) | 25 (≈ 66.9 µM) | 25 (≈ 66.9 µM) | 50 (≈ 134 µM) | – | – |
| CCOC(=O)/C(=C\Nc1ccc(C(C)C)cc1)c1ccc(OCc2ccccc2)cc1 | 3.12 (≈ 7.52 µM) | 3.12 (≈ 7.52 µM) | 25 (≈ 60.2 µM) | 12.5 (≈ 30.1 µM) | – | – |
| CCOC(=O)/C(=C\Nc1ccc(F)cc1)c1ccc(OCc2ccccc2)cc1 | 3.12 (≈ 7.98 µM) | 3.12 (≈ 7.98 µM) | 25 (≈ 63.9 µM) | > 50 | 5.09 | > 10000 |
| CCOC(=O)/C(=C\Nc1ccc(Cl)cc1Cl)c1ccc(OCc2ccccc2)cc1 | 25 (≈ 56.5 µM) | 25 (≈ 56.5 µM) | 25 (≈ 56.5 µM) | 25 (≈ 56.5 µM) | – | – |
| CCOC(=O)/C(=C/Nc1ccc(Cl)cc1)c1ccc(OCc2ccccc2)cc1 | 25 (≈ 61.3 µM) | 25 (≈ 61.3 µM) | 25 (≈ 61.3 µM) | > 50 | – | – |
| CCOC(=O)/C(=C/Nc1ccccc1Cl)c1ccc(OCc2ccccc2)cc1 | 25 (≈ 61.3 µM) | > 50 | 25 (≈ 61.3 µM) | 12.5 (≈ 30.6 µM) | – | – |
| CCOC(=O)/C(=C\Nc1ccccc1F)c1ccc(OCc2ccccc2)cc1 | 12.5 (≈ 31.9 µM) | 25 (≈ 63.9 µM) | > 50 | 25 (≈ 63.9 µM) | – | – |
| CCOC(=O)/C(=C/Nc1ccccc1)c1ccc(OCc2ccccc2)cc1 | 6.25 (≈ 16.7 µM) | 6.25 (≈ 16.7 µM) | 25 (≈ 66.9 µM) | 25 (≈ 66.9 µM) | – | – |
| CCOC(=O)/C(=C\Nc1ccc([N+](=O)[O-])cc1)c1ccc(OCc2ccccc2)cc1 | 3.12 (≈ 7.47 µM) | 6.25 (≈ 14.9 µM) | > 50 | > 50 | – | – |
| CCOC(=O)/C(=C\Nc1ccc(Br)cc1)c1ccc(OCc2ccccc2)cc1 | 1.56 (≈ 3.45 µM) | 1.56 (≈ 3.45 µM) | 50 (≈ 111 µM) | 25 (≈ 55.3 µM) | 5.48 | > 10000 |
| CCOC(=O)/C(=C\Nc1ccc(Br)cc1Br)c1ccc(OCc2ccccc2)cc1 | 12.5 (≈ 23.5 µM) | 12.5 (≈ 23.5 µM) | 25 (≈ 47.1 µM) | 25 (≈ 47.1 µM) | 4.62 | > 10000 |
| CCOC(=O)/C(=C/Nc1ccc(Br)cc1Br)c1ccc(OCc2ccccc2)cc1 | 3.13 (≈ 5.89 µM) | 12.5 (≈ 23.5 µM) | 12.5 (≈ 23.5 µM) | 12.5 (≈ 23.5 µM) | – | – |
| CCOC(=O)/C(=C/Nc1ccc(F)cc1F)c1ccc(OCc2ccccc2)cc1 | 25 (≈ 61.1 µM) | 25 (≈ 61.1 µM) | 12.5 (≈ 30.5 µM) | 12.5 (≈ 30.5 µM) | – | – |
| CCOC(=O)/C(=C/Nc1ccc(Cl)cc1Cl)c1ccc(OCc2ccccc2)cc1 | 25 (≈ 56.5 µM) | 25 (≈ 56.5 µM) | > 50 | > 50 | – | – |
| CCOC(=O)/C(=C/Nc1ccc([N+](=O)[O-])cc1)c1ccc(OCc2ccccc2)cc1 | > 50 | > 50 | > 50 | > 50 | – | – |
| CCOC(=O)/C(=C/Nc1ccccc1F)c1ccc(OCc2ccccc2)cc1 | 25 (≈ 63.9 µM) | > 50 | > 50 | > 50 | – | – |
| CCOC(=O)/C(=C\Nc1ccc(C)cc1)c1ccc(OCc2ccccc2)cc1 | 0.78 (≈ 2.01 µM) | 1.56 (≈ 4.03 µM) | 25 (≈ 64.5 µM) | 25 (≈ 64.5 µM) | 5.59 | > 10000 |
| CCOC(=O)/C(=C\Nc1ccc(Cl)cc1)c1ccc(OCc2ccccc2)cc1 | 12.5 (≈ 30.6 µM) | 6.25 (≈ 15.3 µM) | 25 (≈ 61.3 µM) | 25 (≈ 61.3 µM) | – | – |
| CCOC(=O)/C(=C/Nc1ccc(C(C)C)cc1)c1ccc(OCc2ccccc2)cc1 | 6.25 (≈ 15 µM) | 6.25 (≈ 15 µM) | 12.5 (≈ 30.1 µM) | 25 (≈ 60.2 µM) | 5.07 | > 10000 |
| CCOC(=O)/C(=C\Nc1ccccc1Cl)c1ccc(OCc2ccccc2)cc1 | 12.5 (≈ 30.6 µM) | 25 (≈ 61.3 µM) | > 50 | > 50 | 4.55 | > 10000 |
| CCOC(=O)/C(=C/Nc1ccc(Br)cc1)c1ccc(OCc2ccccc2)cc1 | > 50 | > 50 | > 50 | > 50 | 4.37 | > 10000 |
| CCOC(=O)/C(=C\Nc1ccc(F)cc1F)c1ccc(OCc2ccccc2)cc1 | 6.25 (≈ 15.3 µM) | 12.5 (≈ 30.5 µM) | > 50 | > 50 | – | – |
| NC[C@H]1O[C@H](O[C@H]2[C@H](O)[C@@H](O[C@H]3O[C@H](CO)[C@@H](O)[C@H](N)[C@H]3O)[C@H](N)C[C@@H]2N)[C@H](N)[C@@H](O)[C@@H]1O [BEKANAMYCIN] | 3.12 (≈ 6.46 µM) | 3.12 (≈ 6.46 µM) | 0.39 (≈ 0.807 µM) | 1.56 (≈ 3.23 µM) | – | – |
